Bioassay records: PubChem, several laboratories
M1 ag: M1 muscarinic receptor agonists, primary screen, CHO-M1 cells, Fluo-4 calcium, agonist mode; Muscarinic acetylcholine receptor M1; Fluo-4 calcium fluorescence; stronger effect = higher value; B-score at 10 µM; 64,000 compounds, 3% hits; AID 626, 2007;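 active means fluorescence rise, raw or as B-score row- and column-corrected plate score, outside the 99.7% band of its plate's samples, either direction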
HEK293 NFkB inh: inhibitors of PMA/ionomycin-induced NF-kB reporter, primary screen, antigen receptor NF-kB inhibitor project, cell-based, HEK-293 luciferase reporter, luminescence; inhibition, % at 3 µM; HEK-293 NF-kB luciferase reporter; 62,000 compounds, 0.21% hits;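 active means inhibition above the mean of all tested compounds plus 3 SD, cut at about 40% in these data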;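 further: 0% = stimulated DMSO wells and 100% = 10 µM reference inhibitor 5653914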
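Signal: luciferase luminescence; Material: HEK-293 cells with stable firefly luciferase reporter driven by four HIV NF-kB elements; Probe or stimulus: PMA with ionomycin; Replication: tested once; Times: 1 h compound pretreatment, then 16 h stimulation at 37 °C, 5% CO2; Benchmarks: DMSO and 10 µM reference inhibitor; Evaluation: per-plate % inhibition versus controls.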
MKP-1 inh: MKP-1 phosphatase inhibitors, primary screen, biochemical, in vitro. inhibition, %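 (compounds tested at a single concentration somewhere between 10 and 100 µM)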. recombinant MKP-1, OMFP hydrolysis fluorescence. 65,000 compounds, 0.15% hits. AID 374, 2006. Dual specificity protein phosphatase 1 (Homo sapiens), P28562;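 active means inhibition above about 50%, limit read from the data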;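 further: 0% = DMSO max control wells and 100% = wells with enzyme stopped by NaOH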
Target sequence (P28562 whole entry, looked up): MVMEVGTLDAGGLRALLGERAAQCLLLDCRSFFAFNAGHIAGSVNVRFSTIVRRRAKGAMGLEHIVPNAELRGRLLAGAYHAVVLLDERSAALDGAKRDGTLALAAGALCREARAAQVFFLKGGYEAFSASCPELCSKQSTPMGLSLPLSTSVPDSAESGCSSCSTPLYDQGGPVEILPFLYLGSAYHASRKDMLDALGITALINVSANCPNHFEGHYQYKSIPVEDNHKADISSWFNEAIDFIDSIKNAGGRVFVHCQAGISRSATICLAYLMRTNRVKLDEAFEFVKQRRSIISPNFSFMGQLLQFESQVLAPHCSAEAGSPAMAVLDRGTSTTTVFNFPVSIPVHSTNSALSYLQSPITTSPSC
M1 antag: antagonists of rat M1 muscarinic receptor. CHO-M1 cells, Fluo-4 calcium, ACh EC80 antagonist mode; stronger effect = lower value. B-score at 10 µM. 64,000 compounds, 3.4% hits. AID 628, 2007;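 active means calcium fluorescence response, raw or row-and-column corrected B-score, differing from the plate sample mean either way at a set confidence level, mostly lower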
Cdc25B block: inhibitors of Cdc25B phosphatase catalytic domain, primary screen, biochemical, OMFP fluorescence; inhibition, %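 (compounds tested at 10 µM final in the well)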; M-phase inducer phosphatase 2 (Homo sapiens), P30305; recombinant Cdc25B, OMFP fluorescence Ex485/Em525; 65,000 compounds, 0.1% hits; in the data active means inhibition above about 50%
HER2 expr 66K: inhibitors of Her2 protein expression, primary screen, SKBR-3 cells, AlphaScreen, 66K library. Receptor tyrosine-protein kinase erbB-2 (Homo sapiens), P04626. SKBR-3 HER2 protein level, 18-24 h; stronger effect = lower value. HER2 level % of control, % at 10 µM. 65,000 compounds, 0.69% hits. AID 645, 2007;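 active means HER2 level under 5% of the carrier-only control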;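 further: 100% = DMSO carrier and 0% = 500 nM PU-H71 HSP90 inhibitor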
Active calls of the source: *; · = no result given. In the library only some 6.8% were active in any assay of this set; here they are far more common.

SMILES | M1 ag | HEK293 NFkB inh | MKP-1 inh | M1 antag | Cdc25B block | HER2 expr 66K
CC(=O)c1cccc(NC(=O)NCc2ccccn2)c1 | 3.1* | -16.1 | -2.7 | 1.14 | -7.9 | 179.0
O=C(CSc1oc(-c2ccccc2)nc1S(=O)(=O)c1ccc(F)cc1)NCC1CCCO1 (configuration not stated) | 0.553 | 3.7 | · | 1.41 | · | -21.4*
Cn1c(=O)c2c(nc(SCCN3CCOCC3)n2Cc2ccccc2)n(C)c1=O | -0.63 | -5.1 | 6.2 | -0.00601 | -9.9 | 109.7
CCN1CCc2c(C#N)c(N3CCOCC3)nc(NCCO)c2C1 | 0.47 | · | -30.6 | 0.438 | 4.6 | 111.6
CCOc1ccccc1NC(=O)C1CCCN(S(=O)(=O)c2cccc3nsnc23)C1 (configuration not stated) | -0.561 | 26.8 | 27.2 | -0.165 | 11.5 | 104.9
CCOC(=O)CNc1c(N2CCN(c3ccccn3)CC2)c(=O)c1=O | 0.305 | 17.9 | 3.8 | 1.07* | 6.6 | 94.3
O=S(=O)(Cc1ccccc1)N1CCc2ccccc21 | 8.34* | 9.4 | 8.9 | -0.194 | -9.1 | 64.2
CCOC(=O)CNC(=O)CSc1nnc(Cn2cnc3ccccc32)n1C | -0.615 | 0.4 | 29.5 | -0.0285 | 4.3 | 102.8
CC1(CC(=O)O)SC(=O)NC1=O (configuration not stated) | -0.593 | 10.5 | -4.1 | 0.358 | -6.5 | 68.6
COc1ccc(OC)c(C2/C(=C(\O)c3c(C)nc4ccccn34)C(=O)C(=O)N2CCCN(C)C)c1 (configuration not stated) | 1.24 | 19.5 | -6.6 | 2.4* | -3.1 | 76.9
O=C(Nc1ccc2c(c1)OCO2)c1cnn2cccnc12 | -0.236 | -22.6 | 4.9 | 0.036 | 5.9 | -20.6*
CCOc1cc(S(=O)(=O)NCc2ccccn2)c(C)cc1C | 0.163 | 21.4 | 14.1 | -0.188 | -6.5 | 86.5
COc1ccc(-n2ccnc2SCC(=O)Nc2ccc(OC)cc2OC)cc1 | -1.48 | 3.6 | 8.3 | 0.116 | -12.6 | 107.3
Nc1ccc2ncccc2c1N | 0.419 | · | -18.6 | 1.03 | 9.3 | -18.6*
CCOC(=O)Cc1csc(NS(=O)(=O)Cc2ccccc2)n1 | -0.249 | 5.3 | 23.2 | 2.59* | -1.1 | 94.4
COC(=O)c1cc(OC)c(OC)cc1NC(=O)c1cc(C)on1 | 0.534 | 15.6 | 14.9 | 0.0618 | -10.2 | 89.1
CN1C(=O)CSc2ccc(NC(=O)NCCC3=CCCCC3)cc21 | 0.821 | 8.8 | 8.9 | -0.00491 | 2.0 | 65.9
Cc1ccc(NC(=O)N2C(=O)C3(OCCO3)c3ccccc32)cc1 | -1.08 | 7.1 | -5.1 | -0.168 | 1.6 | 94.5
Cc1cc(-c2nnco2)c(C)n1-c1ccc(F)cc1 | 0.0148 | 5.0 | -7.8 | 0.331 | -16.3 | 4.7*
COCCCN1C(=O)C(O)=C(C(C)=O)C1c1cccc(F)c1 (configuration not stated) | 1.84 | 9.9 | -22.0 | 0.235 | -14.5 | -15.8*
Cc1nn(-c2ccccc2)c(Cl)c1C1C(C#N)=C(N)Oc2n[nH]c(C)c21 (configuration not stated) | 0.429 | 44.5* | 21.2 | 0.638 | 1.0 | 72.3
CCOc1ccc(-n2cc(C(=O)Nc3cccc(C)n3)c3cc(OC)c(OC)cc3c2=O)cc1 | 7.58* | 20.7 | 33.2 | -0.0589 | -5.1 | 97.2
CCOc1ccc(CNc2ccc3c(c2)ncn3C)cc1 | -0.0251 | 6.9 | -5.2 | -0.396 | -7.2 | -17.4*
O=C(C1CCCN(S(=O)(=O)c2cccnc2)C1)N1CCn2c1nc1ccccc12 (configuration not stated) | -1.56 | 13.5 | 3.3 | 0.307 | -8.0 | 100.5
COc1ccc(N2C(=O)CC(n3c(CCCCO)nc4ccccc43)C2=O)cc1 (configuration not stated) | 2.19 | 8.8 | 3.3 | 0.957 | -6.5 | 99.5
SMILES | M1 ag | HEK293 NFkB inh | MKP-1 inh | M1 antag | Cdc25B block | HER2 expr 66K
COc1ccccc1-n1c(SCC(=O)NC(C)(C)C)nc(O)cc1=O | -0.916 | 7.0 | -9.5 | 1.19 | -0.7 | -39.2*
CCCCC(=O)NC1(C(F)(F)F)C(=O)Nc2c1c(=O)n(C)c(=O)n2C (configuration not stated) | -0.291 | 7.2 | -16.1 | 1.51* | 3.6 | 95.9
Cc1cc2nc(NC3=NCN(CCN4CCOCC4)CN3)nc(C)c2cc1C | 0.638 | 9.8 | -4.8 | -5.65* | 5.3 | 104.6
CC(C)(C)c1cc(C(=O)O)c(CN2CCCCC2)o1 | -0.737 | 6.6 | -15.7 | -0.584 | 79.4* | 75.5
CC(=O)c1cccc(N(CC(=O)O)S(C)(=O)=O)c1 | 0.407 | 1.5 | 0.5 | 1.08 | -11.1 | 102.7
CCn1c(C)cc(=S)c2ccccc21 | 0.0848 | 8.9 | 3.3 | -0.000186 | 0.3 | -19.1*
CCn1c(C(C)NC(=O)c2cccs2)nc2ccccc21 (configuration not stated) | 0.0034 | 16.2 | 6.2 | 0.339 | 2.6 | 104.4
Cc1c(N=Cc2c(O)n(Cc3ccco3)c(=O)c3ccccc23)c(=O)n(-c2ccccc2)n1C | -0.0266 | 15.8 | 38.7 | -2.83* | -3.0 | 83.3
O=C(O)c1cccc(COc2ccccc2Cl)c1 | -1.14 | 92.4* | 2.5 | 0.591 | -0.5 | 133.1
O=C(CSc1nnnn1-c1cccc2c1CCCC2)N1CCOCC1 | -0.112 | 8.6 | 4.2 | 2.75* | -6.6 | 61.9
O=C(c1cc(C2CC2)on1)N1CCN(c2ccc(F)cc2)CC1 | 0.0121 | 13.2 | 8.8 | 0.776 | -11.9 | 84.5
Cc1c(Cl)ccc2c1NC(=O)C21NC(CCC(N)=O)[C@H]2C(=O)N(c3ccc(Cl)cc3)C(=O)[C@H]21 (some centres not stated) | 0.422 | -2.4 | 3.3 | 1.81* | -1.1 | 52.1
CC(NC(=O)CSc1ncccn1)c1ccccc1 (configuration not stated) | -0.205 | 16.3 | 8.8 | 0.432 | -7.1 | 89.4
Cn1c(C(C#N)C(=O)Cc2cccc3ccccc23)nc2ccccc21 (configuration not stated) | 2 | 13.9 | 4.1 | 0.855 | -10.8 | 78.6
CC(C)COC(=O)N1CC(O)CC1C(=O)O (configuration not stated) | 0.442 | 16.0 | 27.8 | 0.68 | 7.6 | -13.9*
Cn1cnnc1SCc1ccc(C(=O)O)cc1 | 1.25 | -9.4 | 0.3 | 2.1* | -9.6 | 147.6
